# Experimental data pooled from the literature.
# Lines come from different studies, so protocols differ.
# Target: Alpha-glucosidase MAL12 (MAL12, Saccharomyces cerevisiae S288c, UniProt P53341)
# Effect on: enzyme activity
# Action: inhibitor
Compound,test,conditions,IC50
CC(C)(CO)CC1=C(O)C(=O)c2ccccc2C1=O,,,> 200 µM
COc1ccc(-c2c(N)c(-c3ccc(C)cc3)nc3ncnn23)cc1,absorbance,,89.3 µM
C[C@H]1CN(C(=O)Nc2ccc(C(F)(F)F)cc2)CCN1c1ccnc(Nc2ccc(F)cc2)n1,absorbance,pH 6.9,1.82 µM
Cc1ccc(-c2nn(-c3ccccc3)cc2C2C3=C(CC(C)(C)CC3=O)n3c(=O)c4ccccc4c(=O)n32)cc1 (stereo not drawn),absorbance,,282 µM
COc1cc(/C=C/c2ccc(O)cc2)cc(OC)c1,absorbance,pH 6.8,1570 µM
CCCCCCCCCCCCCC(=O)OCC(C)(C)CC1=C(O)C(=O)c2ccccc2C1=O,,,5.3 µM
CC(=O)C1=C(C)n2c(=O)c3ccccc3c(=O)n2C1c1cn(-c2ccccc2)nc1-c1ccc(Cl)cc1 (stereo not drawn),absorbance,,359 µM
C[C@@H]1CN(C(=O)Nc2ccc(C(F)(F)F)cc2)CCN1c1ccnc(Nc2ccc(Cl)cc2)n1,absorbance,pH 6.9,3.47 µM
Nc1c(-c2ccc(Cl)cc2)nc2ncnn2c1-c1cccs1,absorbance,,82.4 µM
C[C@@H]1CN(C(=O)Nc2ccc(C(F)(F)F)cc2)CCN1c1ccnc(Nc2ccc(Cl)c(O)c2)n1,absorbance,pH 6.9,2.08 µM
CC1(C)CC(=O)C2=C(C1)n1c(=O)c3ccccc3c(=O)n1C2c1cn(-c2ccccc2)nc1-c1ccc([N+](=O)[O-])cc1 (stereo not drawn),absorbance,,285 µM
Nc1c(-c2ccccc2)nc2ncnn2c1-c1ccccc1Cl,absorbance,,125 µM
C[C@H]1CN(C(=O)Nc2ccc(C(F)(F)F)cc2)CCN1c1ccnc(Nc2cccc([N+](=O)[O-])c2)n1,absorbance,pH 6.9,1.03 µM
CC1(C)CC(=O)C2=C(C1)n1c(=O)c3ccccc3c(=O)n1C2c1cn(-c2ccccc2)nc1-c1ccccc1 (stereo not drawn),absorbance,,74.2 µM
Nc1c(-c2ccccc2)nc2ncnn2c1-c1cccc(Cl)c1,absorbance,,82.5 µM
